Experimental data collected from several papers.
Each line is one published result; the experiments were not run side by side.
Target: Serine/threonine-protein kinase haspin (HASPIN, Homo sapiens, UniProt Q8TF76)
Sequence (Q8TF76 1-798, as in one of the studies): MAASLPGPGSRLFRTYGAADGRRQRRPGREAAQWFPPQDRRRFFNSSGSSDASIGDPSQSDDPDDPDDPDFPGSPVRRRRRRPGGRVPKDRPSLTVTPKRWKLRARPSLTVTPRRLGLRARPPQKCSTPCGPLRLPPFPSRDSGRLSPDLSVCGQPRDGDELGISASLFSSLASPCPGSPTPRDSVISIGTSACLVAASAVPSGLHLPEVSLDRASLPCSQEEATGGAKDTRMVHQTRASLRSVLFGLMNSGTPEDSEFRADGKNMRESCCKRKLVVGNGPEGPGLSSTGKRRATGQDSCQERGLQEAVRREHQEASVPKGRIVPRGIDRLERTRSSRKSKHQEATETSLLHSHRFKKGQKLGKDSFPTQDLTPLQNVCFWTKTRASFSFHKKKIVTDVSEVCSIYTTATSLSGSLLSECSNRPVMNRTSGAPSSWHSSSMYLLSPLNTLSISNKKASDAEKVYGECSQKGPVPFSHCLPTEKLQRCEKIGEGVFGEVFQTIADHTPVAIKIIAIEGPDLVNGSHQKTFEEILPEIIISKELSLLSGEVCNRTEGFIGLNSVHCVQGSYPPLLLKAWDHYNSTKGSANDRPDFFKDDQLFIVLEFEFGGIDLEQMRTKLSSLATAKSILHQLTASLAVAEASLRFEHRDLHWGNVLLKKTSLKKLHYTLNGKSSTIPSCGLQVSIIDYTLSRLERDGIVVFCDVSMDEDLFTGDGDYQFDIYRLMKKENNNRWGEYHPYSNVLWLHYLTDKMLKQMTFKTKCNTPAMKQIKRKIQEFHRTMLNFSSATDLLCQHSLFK

SMILES	test	setting	quantity	value
O=C(O)c1ccc2c3c1cccc3c(=O)n1c3ccccc3nc21	enzyme activity, inhibitor	0.5 µM	remaining activity	90.9%
Cc1cc(NC(=O)c2cccc3cc(-c4cccc5[nH]nc(N)c45)ccc23)ccc1F	enzyme activity, inhibitor	0.1 µM	activity vs control	111%
N#CCCc1ccc2c(c1)-c1[nH]c3ccc([N+](=O)[O-])cc3c1CC(=O)N2	cell-free assay	0.5 µM	remaining signal	110%
CC(C)(C)c1nc2c(s1)c1nc(N)ncc1c1ccc(NS(=O)(=O)c3c(F)cccc3F)c(F)c12	enzyme activity, inhibitor, radiometric	1 µM	remaining activity	118%
CC(=O)c1c(NS(C)(=O)=O)c2cc(-c3ccc(Cl)cc3)c(-c3ccc(Cl)cc3Cl)nc2n(C)c1=O	cell-free assay, competition with immobilised ligand	1 µM	remaining binding	92%
CCN(CC)CCNC(=O)c1c(C)[nH]c(/C=C2\C(=O)Nc3ccc(F)cc32)c1C	enzyme activity, inhibitor	0.3 µM	inhibition	32%
Cc1cnc(NC2CCOCC2)nc1-n1cnc(C(=O)NC(CN)c2cc(F)cc(Cl)c2)c1 (centres unmarked)	enzyme activity, inhibitor, radiometric	1 µM	remaining activity	40%
CNC(=O)c1cc(Oc2ccc(NC(=O)Nc3ccc(Cl)c(C(F)(F)F)c3)cc2)ccn1	enzyme activity, inhibitor	10 µM	inhibition	10%
N#Cc1ccc(Nc2ccc3[nH]c(=O)[nH]c3c2)c(Cl)c1	cell-free assay, competition with immobilised ligand	1 µM	remaining binding	100%
CCN(CC)CCNC(=O)c1c(C)[nH]c(/C=C2\C(=O)Nc3ccc(Cl)cc32)c1C	enzyme activity, inhibitor	0.5 µM	remaining activity	82.9%
Cc1ccc(Nc2nccc(N(C)c3ccc4c(C)n(C)nc4c3)n2)cc1S(N)(=O)=O	enzyme activity, inhibitor	10 µM	inhibition	8%
COCCOc1nc(-c2ccc(Cl)nc2)nc2c1CN(C(=O)c1ncn3ccccc13)CC2	cell-free assay, competition with immobilised ligand	0.1 µM	remaining binding	100%
CC(C)(O)[C@H]1CC[C@H](Nc2ccc3ncc(-c4cccc(C(F)(F)F)c4)n3n2)CC1	enzyme activity, inhibitor	1 µM	remaining activity	15.4%
COc1ccc(C(=O)Nc2sc3c(c2C(N)=O)CCCC3)cc1OC	enzyme activity, inhibitor	0.5 µM	remaining activity	82.8%
O=C(Nc1ccc(Oc2ccc(F)cc2)cc1)N1CCc2ncccc2[C@H]1c1ccc(F)cc1	cell-free assay, competition with immobilised ligand	1 µM	remaining binding	85%
COc1cc(-c2cc(-c3ccc(N4CCNCC4)cc3)cnc2C)cc(OC)c1OC	enzyme activity, inhibitor	1 µM	inhibition	3%
CN1CC(Oc2cnc(C#N)cc2-c2ccn3nc(NC(=O)C4CC4)cc3c2)C1	enzyme activity, inhibitor	1 µM	inhibition	3%
Cn1cncc1C1=CN(c2ncnc3[nH]cnc23)CCS1	enzyme activity, inhibitor, radiometric	50 nM	inhibition	25.6%
CC1=C(C#N)C(c2ccc3c(c2)c(NC(=O)c2ccccc2C)nn3C)C(C#N)=C(C)N1	cell-free assay, competition with immobilised ligand	1 µM	remaining binding	71%
Cn1cnc(Br)c1C1=CN(c2ncnc3[nH]cnc23)CCS1	enzyme activity, inhibitor, radiometric	50 nM	inhibition	32.9%
Cc1c(NC(=O)c2cc(C(N)=O)nc3cc(F)ccc23)c(C(F)(F)F)nn1Cc1ccc(C(C)(C)C)cc1	cell-free assay, competition with immobilised ligand	1 µM	remaining binding	100%
CN1CCN(C(=O)c2ccc3cc(CCNc4ccnc5ccc(C#N)cc45)ccc3c2)CC1	cell-free assay, competition with immobilised ligand	2 µM	inhibition	> 35%
Cc1nc(Cc2cccc(C(F)(F)F)c2)sc1-c1ccc(C(N)=O)nc1	cell-free assay, competition with immobilised ligand	1 µM	remaining binding	100%
Cc1sc(C(=O)NC2COC2)cc1-n1cc(NC(=O)Nc2c(F)cccc2Cl)cn1	enzyme activity, inhibitor	10 µM	remaining activity	92.4%
C[C@@H]1CN(c2cc(-c3nn(C)c4ccc(OC5(C)CC5)cc34)ncn2)C[C@H](C)O1	cell-free assay, competition with immobilised ligand	1 µM	remaining binding	99%
CCCOc1ccc(OC)c(F)c1C(=O)c1ccc(C(=O)N[C@@H]2CNC[C@H]2NC(=O)c2ccc3[nH]ncc3c2)cc1	enzyme activity, inhibitor	10 µM	remaining activity	22%
